# High-throughput results from PubChem.
# An excerpt weighted towards active compounds, which were near 0.79% of everything screened.
# bIAP inhibitor – blocks bovine intestinal alkaline phosphatase activity. purified bovine IAP, CDP-star luminescence, 30 min. inhibition, % at 20 µM. 190,000 tested, under 10 active;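 active = over 50% inhibition of intestinal alkaline phosphatase at 20 µM in the single-dose screen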
#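 Incubation: 30 min reaction at room temperature / Material: purified bovine intestinal alkaline phosphatase (IAP) enzyme / Input: enzyme at 1/65,000,000 dilution / Dosing: 20 µM single dose / Signal: CDP-star luminescence signal / Reagent: CDP-star chemiluminescent phosphatase substrate, 30 µM final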
# bIAP activator – intestinal alkaline phosphatase (bovine) activation; activation factor at 20 µM; 200,000 compounds, 0.17% hits; purified bovine IAP, CDP-star luminescence, 30 min; hits give high values; fold of DMSO-control signal, blank-subtracted;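 active = activation factor of 2 or more at 20 µM, a signal rise over negative controls twice the positive control's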
# mIAP block – mouse IAP inhibition | inhibition, % at 10 µM | 330,000 compounds, 0.2% hits | purified mouse IAP, CDP-Star luminescence, 30 min | AID 2806;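 active = inhibition of at least 40% at 10 µM in the primary screen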
# hIAP block – human IAP inhibition | purified IAP, CDP-Star luminescence, 30 min | AID 2544 | 330,000 compounds, 0.12% hits | P09923 | inhibition, % at 10 µM;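 active = inhibition reaching a set limit with compound at 10 µM in the primary screen, cut at about 35% in these data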
# Target sequence (P09923 whole entry, looked up): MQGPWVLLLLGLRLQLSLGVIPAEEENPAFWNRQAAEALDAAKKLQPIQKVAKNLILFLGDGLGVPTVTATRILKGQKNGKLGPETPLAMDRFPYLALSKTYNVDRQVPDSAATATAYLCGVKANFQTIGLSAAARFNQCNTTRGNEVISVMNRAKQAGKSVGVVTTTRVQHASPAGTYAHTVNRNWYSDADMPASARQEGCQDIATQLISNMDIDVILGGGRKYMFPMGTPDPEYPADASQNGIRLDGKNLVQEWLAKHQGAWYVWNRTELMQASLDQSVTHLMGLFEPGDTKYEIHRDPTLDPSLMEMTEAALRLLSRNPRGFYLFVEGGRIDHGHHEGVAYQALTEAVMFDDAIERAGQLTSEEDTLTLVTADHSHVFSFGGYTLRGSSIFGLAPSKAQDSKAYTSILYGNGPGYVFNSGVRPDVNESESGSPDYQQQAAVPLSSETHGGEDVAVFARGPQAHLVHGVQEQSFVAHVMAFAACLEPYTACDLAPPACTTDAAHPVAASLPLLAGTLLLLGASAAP
# hIAP activ – human IAP activation; P09923; purified human IAP, CDP-Star luminescence, 30 min; hits give high values; 1 = vehicle-only enzyme, 0 = enzyme-free background; activation factor at 10 µM; 330,000 compounds, 0.16% hits; AID 2524;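 active = activation factor of the enzyme at least 2-fold when tested at 20 µM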
# mIAP activ – increases mouse intestinal alkaline phosphatase activity. muIAP, CDP-Star luminescence, 30 min; hits give high values; 1 = vehicle-only enzyme signal, 0 = enzyme-free wells. activation factor at 10 µM. 330,000 compounds, 0.24% hits. AID 2805;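 active = activation factor of at least 2 at 20 µM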
#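 also added = chemiluminescent substrate CDP-Star | test system = mouse IAP enzyme | signal = chemiluminescence readout | compound = DMSO-dissolved test compounds | incubation = 30 min at room temperature | benchmarks = DMSO wells, no-enzyme wells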
# mIAP inh conf – mouse IAP inhibition confirmation. shares compounds with mIAP block. purified mouse IAP, CDP-Star luminescence, 30 min. inhibition, % at 10 µM. 11,000 compounds, 4.7% hits;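 active = inhibition of at least 40% at 10 µM in either of the two replicates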
# Hits are given with their value; - = inactive; . = no result shown.
SMILES,bIAP inhibitor,bIAP activator,mIAP block,hIAP block,hIAP activ,mIAP activ,mIAP inh conf
COc1ccccc1CNC(=O)C1(NC(=O)Nc2ccc(C)cc2)CCCCC1,-,4.9,-,-,2.8,5.9,-
O=C1/C(=C\c2ccco2)SC(=S)N1C1CCCCC1,.,.,40,-,-,-,52
COc1ccc(-c2nnc(NC(=O)C3=COCCO3)o2)cc1,-,-,-,-,-,-,.
O=C(Nc1cccc(Cl)c1)NC1CC2CCC(C1)N2Cc1ccco1 (stereo unspecified),-,-,-,-,-,-,.
Cc1cc(C)cc(NC(=O)NCc2c(-c3ccccc3)noc2C)c1,.,.,-,-,-,4.7,-
CCOC(=O)CSc1n[nH]c(-c2ccco2)n1,-,-,-,-,-,-,.
C[C@@H]1CN(C(=O)c2ccc(OC3CCN(S(=O)(=O)N(C)C)CC3)cc2)C[C@H](C)O1,.,.,-,-,-,-,.
Cc1onc(-c2ccccc2)c1CNC(=O)Nc1ccc(C(F)(F)F)cc1,.,.,-,-,-,4.1,-
Cc1ccc(NC(=O)C2CC(=O)n3c(nc4ccccc43)N2)cc1Cl (stereo unspecified),-,2.4,-,-,-,3.58,-
Cc1ccc2[nH]c(=O)c(C(c3nnnn3CC3CCCO3)N3CCCc4ccccc43)cc2c1 (stereo unspecified),-,-,50,-,-,-,60
Cc1ccc(NC(=O)c2cccc(-n3cnnn3)c2)cc1Cl,.,.,-,-,-,-,.
C#CCOCCOCCOCCNc1nc(N2CCN(C(=O)CCCCCCCCCCNC(=O)Cn3cc(CCCCCN)nn3)CC2)nc(N2CCN(C(=O)CCCCCCCCCCNC(=O)Cn3cc(C[C@@H](C)O)nn3)CC2)n1,.,.,-,-,-,2.13,-
O=C1C[C@@H](c2ccccc2)Oc2cc(O)cc(O)c21,.,.,-,-,-,-,.
Cc1cc(C(=O)NNc2ccc(C(C)C)cc2)n(C(C)(C)C)n1,.,.,-,-,-,-,.
Cc1cc(C)c(O)c(-c2cc(C(=O)NCCc3ccc(S(N)(=O)=O)cc3)[nH]n2)c1,.,.,-,-,-,-,.
N=C1/C(=C\c2coc3ccc(O)cc3c2=O)C(=O)N=C2SC=CN12,.,.,59,-,-,-,64
COc1cccc(NC(=O)N2CCC(NC(=O)c3ccco3)CC2)c1,.,.,-,-,-,-,.
O=C(NCc1ccc2c(c1)OCO2)c1cc2c(s1)CSC2,-,-,45,-,-,-,59
CC(C)OC(=O)/C(C#N)=C/c1ccc(-c2ccc(SC(F)F)cc2)o1,-,-,-,-,-,-,.
Cc1ccccc1C(=O)O/N=C(\N)c1ccncc1,-,-,-,-,-,-,.
CN(C)c1ccc(NC(=O)CSc2nnc(-c3ccco3)c(-c3ccco3)n2)cc1,.,.,48.9,-,-,-,60.2
CCOc1cc(/C=C2/SC(=S)N(Cc3ccccc3)C2=O)ccc1O,.,.,-,-,-,-,.
Cn1c(CC(=O)Nc2ccccc2)cc2ccccc21,.,.,-,-,-,-,.
O=C1c2c(O)cc(O)cc2O[C@H](c2ccc(O)c(O)c2)[C@H]1O,.,.,51,-,-,-,59
CCOC(=O)C1CCN(C(=O)C2CCCN(S(=O)(=O)c3ccc(OCC)c(Cl)c3)C2)CC1 (stereo unspecified),.,.,-,-,-,-,.
SMILES,bIAP inhibitor,bIAP activator,mIAP block,hIAP block,hIAP activ,mIAP activ,mIAP inh conf
Cc1ccc(NC(=O)NC2(C(=O)NCc3ccccc3)CCCCC2)cc1,-,-,-,-,-,2.7,-
O=C(CNC(=O)c1ccccc1)N=Nc1c(O)[nH]c2ccc(Br)cc12,.,.,-,-,-,-,.
CCC1(c2ccc(OC)cc2)NC(=O)N(CC(=O)NC2CCCCC2C)C1=O (stereo unspecified),.,.,-,-,-,-,.
CCNc1sc(S(C)(=O)=O)nc1S(=O)(=O)c1ccc(Cl)cc1,-,-,-,-,-,-,.
CN(c1ccccc1C(=O)O)S(=O)(=O)c1ccc2c3c(cccc13)C(=O)N2,-,-,46.0,-,-,-,62.0
COC(=O)c1ccccc1NCc1cc(=O)oc2cc(O)c(O)cc12,.,.,44,-,-,-,44
Cc1ccc(C2C(C#N)=C(N)SC(N)=C2C#N)o1,-,-,44,-,-,-,45
COc1ccc(/C=N/N2C(=O)CSC2=S)cc1,-,-,47,-,-,-,60
Cc1ccc(S(=O)(=O)NC2CC(C)(C)NC(C)(C)C2)c(C)c1C,.,.,-,-,-,-,.
CNC[C@@H]1Oc2ccc(NC(=O)Nc3cccc4ccccc34)cc2C(=O)N([C@@H](C)CO)C[C@@H]1C,.,.,-,-,-,4.25,-
CC(=O)Nc1csc2ccccc12,-,-,-,-,-,-,.
CSc1cccc(NC(=O)C2CCN(S(=O)(=O)c3ccc(F)cc3)CC2)c1,-,-,-,-,-,3,-
